Assay [1] in a line: In vitro inhibition of 5-alpha-dihydrotestosterone stimulated shionogi cell proliferation; NA is not active. The assay is classed as functional, Mus musculus. In outline:
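Shionogi mouse mammary carcinoma clone SEM-107 (passage 23), plated at 17400 cells/mL in MEM with 2% charcoal-treated FCS. Grown 13 days with medium changed every 3–4 days. Methanol-fixed, DNA content measured. IC50 by weighted iterative nonlinear least-squares regression; means ± SEM.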

Assay [2] deals with T1, 3-oxo-5-alpha-steroid 4-dehydrogenase 1 (Homo sapiens, UniProt P18405).
T1 sequence (P18405 whole entry): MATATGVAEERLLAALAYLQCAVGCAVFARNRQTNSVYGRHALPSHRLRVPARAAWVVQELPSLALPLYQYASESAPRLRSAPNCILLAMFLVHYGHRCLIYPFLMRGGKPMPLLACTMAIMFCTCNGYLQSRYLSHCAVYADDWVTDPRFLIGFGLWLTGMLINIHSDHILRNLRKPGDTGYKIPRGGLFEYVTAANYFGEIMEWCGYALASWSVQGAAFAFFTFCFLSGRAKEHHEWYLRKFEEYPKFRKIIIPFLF
The assay can be described thus: In vitro inhibition of human tSteroid 5-alpha-reductase type I in transfected 293 cells using [3H]- delta4-Androstenedione as substrate. The assay is classed as cell-based, HEK293. In outline: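 Homogenate of 293 cells transfected with human type 1 cDNA was the enzyme source. Compounds in ethanol were diluted in 50 mM Tris-HCl pH 7.5 with 20% glycerol and 1 mM EDTA. Screening was at 1 and 0.1 μM, with 12-point IC50 curves (0.1–1000 nM) for actives. Reactions used [3H]androstenedione and 500 μM NADPH for 60 min at 37 °C, followed by ether extraction, TLC and counting of androstanedione as % of control.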

The target in assay [3] is T2, 3-oxo-5-alpha-steroid 4-dehydrogenase 2 (Homo sapiens, UniProt P31213).
T2 sequence (P31213 whole entry): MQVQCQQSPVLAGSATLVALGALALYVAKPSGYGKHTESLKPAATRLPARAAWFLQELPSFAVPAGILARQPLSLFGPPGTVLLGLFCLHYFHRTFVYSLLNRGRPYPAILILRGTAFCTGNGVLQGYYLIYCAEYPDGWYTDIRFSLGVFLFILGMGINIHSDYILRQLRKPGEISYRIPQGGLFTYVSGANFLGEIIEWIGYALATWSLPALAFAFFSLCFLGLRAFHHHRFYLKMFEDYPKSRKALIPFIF
The assay is described as follows: In vitro inhibition of human Steroid 5-alpha-reductase type 2 in transfected SW-13 cells using [3H]- delta4-Androstenedione as substrate. The assay is classed as cell-based. An outline of the steps:
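Homogenate of SW-13 cells transfected with human type II cDNA was the enzyme source. Compounds in ethanol were diluted in 50 mM Tris-HCl pH 7.5 with 20% glycerol and 1 mM EDTA. They were screened at 1 and 0.1 μM; those giving ≥50% inhibition at 1 μM were run at 12 concentrations, 0.1–1000 nM. Reactions used [3H]androstenedione and 500 μM NADPH for 60 min at 37 °C. Steroids were ether-extracted and TLC-separated, and androstanedione radioactivity was expressed as % of control.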

Assay [4] deals with T1, 3-oxo-5-alpha-steroid 4-dehydrogenase 1. The assay can be described thus: In vitro inhibition of human Steroid 5-alpha-reductase type I in transfected 293 cells using [3H]- delta4-Androstenedione as substrate. The assay is classed as cell-based, HEK293. An outline of the steps: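 Homogenate of 293 cells transfected with human type 1 5α-reductase cDNA was used as enzyme. Compounds were dissolved in ethanol and diluted in 50 mM Tris-HCl pH 7.5 with 20% glycerol and 1 mM EDTA. They were screened at 1 and 0.1 μM; those giving ≥50% inhibition at 1 μM were tested at 12 concentrations from 0.1 to 1000 nM. Incubation used [3H]androstenedione and 500 μM NADPH for 60 min at 37 °C, followed by ether extraction, TLC, and counting of androstanedione as % of control.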

Assay [5] in a line: In vitro inhibition of 5-alpha-dihydrotestosterone stimulated shionogi cell proliferation. The assay is classed as functional. As to conditions: Mus musculus; call rule not given here. An outline of the steps: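 Androgen-sensitive Shionogi mouse mammary carcinoma clone SEM-107 (passage 23) plated at 17400 cells/mL in MEM with 2% dextran-charcoal-treated FCS. Cells grew 13 days with medium changes every 3–4 days, then were methanol-fixed. DNA content was measured, and IC50 was fitted by weighted iterative nonlinear least squares.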

For assay [6], the target named is T2, 3-oxo-5-alpha-steroid 4-dehydrogenase 2. The assay is described as follows: In vitro inhibition of human Steroid 5-alpha-reductase type 2 in transfected SW-13 cells using [3H]- delta4-Androstenedione as substrate; NA is not active. The assay is classed as cell-based. An outline of the steps:
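Homogenate of SW-13 cells transfected with human type II cDNA. Compounds diluted in 50 mM Tris-HCl pH 7.5, 20% glycerol, 1 mM EDTA, first screened at 1 and 0.1 μM. Those reaching 50% inhibition at 1 μM were run at 12 levels, 0.1–1000 nM. Incubated with 5 nM [3H]androstenedione and 500 μM NADPH, 60 min, 37 °C. Ether extraction, TLC, androstanedione radioactivity as % of control.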

Assay [7] has as its target T1, 3-oxo-5-alpha-steroid 4-dehydrogenase 1. The assay is described as follows: In vitro inhibition of human Steroid 5-alpha-reductase type I in transfected 293 cells using [3H]- delta4-Androstenedione as substrate; NA is not active. The assay is classed as cell-based. The settings on record: hek293. In outline:
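Homogenate of 293 cells transfected with human type 1 cDNA. Compounds diluted in 50 mM Tris-HCl pH 7.5, 20% glycerol, 1 mM EDTA, first screened at 1 and 0.1 μM. Those reaching 50% inhibition at 1 μM were run at 12 levels, 0.1–1000 nM. Incubated with 1 nM [3H]androstenedione and 500 μM NADPH, 60 min, 37 °C. Ether extraction, TLC, androstanedione radioactivity as % of control.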

For the compound `[3H]C1CC2=CC(=O)CC[C@]2(C)[C@H]2CC[C@]3(C)C(=O)CC[C@H]3[C@H]12` (stereo partly specified), the IC50 result is “Not Active” in assay [1], 2700 nM in assay [2] and 83.9 nM in assay [3].

As for `CC(C)(C)NC(=O)[C@H]1CC[C@H]2[C@@H]3CC[C@H]4NC(=O)C=C[C@]4(C)[C@H]3CC[C@]12C` [FINASTERIDE], the results for the concentration for half-maximal inhibition (IC50) entry in assay [1], in assay [4] and in assay [3] were “Not Active”, 218 nM and 8.47 nM, respectively.

With `CC(C)(C)NC(=O)[C@H]1CCC2C3CCC4=C(Br)C(=O)CC[C@]4(C)C3CC[C@@]21C` (stereo partly specified), the IC50 in assay [2] worked out at 981 nM; in assay [3] it was 387 nM; in assay [5], 184 nM.

Consider `CC(C)(O)C(=O)Nc1ccc([N+](=O)[O-])c(C(F)(F)F)c1` [HYDROXYFLUTAMIDE], for which the concentration for half-maximal inhibition (IC50) entry is “Not Active” in assay [6], “Not Active” in assay [7] and 117 nM in assay [5].

As to `CC(C)(C)NC(=O)[C@H]1CCC2C3CCC4=C(Cl)C(=O)CC[C@]4(C)C3CC[C@@]21C` (stereo partly specified), the half-maximal inhibitory concentration (IC50) was greater than 1000 nM in assay [2], 192 nM in assay [3] and 170 nM in assay [5].

In the case of `CC(C)(C)NC(=O)[C@H]1CCC2C3CCC4=C(S)C(=O)CC[C@]4(C)C3CC[C@@]21C` (stereo partly specified), the results for the half-inhibitory concentration (IC50) in assay [2], in assay [3] and in assay [5] were 709 nM, 437 nM and 279 nM, respectively.

For the compound `CC(C)(C)NC(=O)[C@H]1CCC2C3CCC4=C(O)C(=O)CC[C@]4(C)C3CC[C@@]21C` (stereo partly specified), the results for the IC50 in assay [2], in assay [3] and in assay [5] were greater than 1000 nM, 172 nM and 242 nM, respectively.

The record behind these values is ChEMBL document CHEMBL1128573, “Synthesis and in vitro evaluation of 4-substituted N-(1,1-dimethylethyl)-3-oxo-4-androstene-17 beta-carboxamides as 5 alpha-reductase inhibitors and antiandrogens” (J Med Chem, 1995).
